Assay results taken from ChEMBL document CHEMBL3758073, “Synthesis and Biochemical Evaluation of 3-Phenoxy-1,4-diarylazetidin-2-ones as Tubulin-Targeting Antitumor Agents” (J Med Chem, 2016).

Legend:
MCF7 [1] = assay: Antiproliferative activity against human MCF7 cells assessed as cell viability pre-incubated for 24 hrs with CO2 followed by compound addition after 72 hrs by MTT assay; type: functional, cell-based
In short: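 MCF-7 grown in Eagle's MEM with 10% FBS, 2 mM L-glutamine, penicillin/streptomycin and 1% non-essential amino acids. Cells seeded at 2.5 x 10⁴ cells/mL, 24 h at 37 °C, then dosed from ethanol stocks over 1 nM–100 µM (vehicle 1% v/v ethanol) for 72 h. MTT at 1 mg/mL final, 2 h in the dark, DMSO solubilisation. Viability set against untreated controls; IC50 is the mean of three experiments in triplicate.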

MCF7 [2] = assay: Cytotoxicity against human MCF7 cells assessed as induction of cell death at 10 uM after 72 hrs by LDH assay; type: cell-based; conditions: mcf7, 72 h
In short: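 Cell death in MCF-7 measured by LDH release. Seeding and dosing as for the MTT assay; after 72 h, lysis solution added to blank wells for 1 h to give 100% death. Supernatant mixed with substrate (INT to formazan) for 30 min at rt in the dark, then stopped and read at 490 nm. Percentage cell death reported at 10 μM; assays in triplicate.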

SMILES	IC50 (MCF7 [1]) [µM]	Activity (MCF7 [2]) [%]
COc1ccc([C@@H]2[C@H](Oc3ccccc3)C(=O)N2c2cc(OC)c(OC)c(OC)c2)cc1N	12.2	7.7
COc1ccc([C@@H]2[C@H](Oc3ccccc3)CN2c2cc(OC)c(OC)c(OC)c2)cc1O	3.3	19.8
COc1cc(N2C(=O)[C@@H](Oc3ccccc3)[C@H]2c2cc(O)c(OC)c([N+](=O)[O-])c2)cc(OC)c1OC (relative stereo)	69	12.1
COc1ccc(N2C(=O)[C@@H](Oc3ccccc3)[C@H]2c2ccc(OC)c(O)c2)cc1 (relative stereo)	49	10.4
COc1cc(N2C(=O)[C@@H](Oc3ccccc3)[C@H]2c2cccc([N+](=O)[O-])c2)cc(OC)c1OC (relative stereo)	30	16.7
COc1cc(N2C(=O)[C@@H](Oc3ccccc3)[C@H]2c2ccc(N=[N+]=[N-])cc2)cc(OC)c1OC (relative stereo)	23	5.8
COc1ccc([C@@H]2[C@@H](Oc3ccccc3)C(=O)N2c2cc(OC)c(OC)c(OC)c2)cc1[N+](=O)[O-] (relative stereo)	4.1	5.2
COc1cc(N2C(=O)[C@@H](Oc3ccccc3)[C@H]2c2cc(N)c(OC)c(O)c2)cc(OC)c1OC (relative stereo)	8.8	14
COc1cc(N2C(=O)[C@@H](Oc3ccccc3)[C@H]2c2ccc(Br)cc2)cc(OC)c1OC (relative stereo)	48	
COc1cc([N+](=O)[O-])c([C@@H]2[C@H](Oc3ccccc3)C(=O)N2c2cc(OC)c(OC)c(OC)c2)cc1O (relative stereo)	59	9.9
COc1ccc([C@@H]2[C@H](Oc3ccccc3)C(=O)N2c2cc(OC)c(OC)c(OC)c2)cc1NC(=O)CN (relative stereo)	6.5	
COc1cc(N2C(=O)[C@@H](Oc3ccccc3)[C@H]2c2cccc3ccccc23)cc(OC)c1OC (relative stereo)	53	4.6
COc1ccc([C@@H]2[C@H](Oc3ccccc3)C(=O)N2c2cc(OC)c(OC)c(OC)c2)cc1 (relative stereo)	35	6.5
COc1cc(N2C(=O)[C@@H](Oc3ccccc3)[C@H]2c2ccc(O)c(O)c2)cc(OC)c1OC (relative stereo)	4.5	6
COc1cccc([C@@H]2[C@H](Oc3ccccc3)C(=O)N2c2cc(OC)c(OC)c(OC)c2)c1 (relative stereo)	171	22
COc1cc(N2C(=O)[C@@H](Oc3ccccc3)[C@H]2c2cccc(O)c2)cc(OC)c1OC (relative stereo)	54	22
COc1cc(N2C(=O)[C@@H](Oc3ccccc3)[C@H]2c2ccc(C#N)cc2)cc(OC)c1OC (relative stereo)	31.6	4.8
COc1cc(N2C(=O)[C@@H](Oc3ccccc3)[C@H]2c2ccc(N)cc2)cc(OC)c1OC (relative stereo)	160	14.7
COc1cc(N2C(=O)[C@@H](Oc3ccccc3)[C@H]2c2cccc(N)c2)cc(OC)c1OC (relative stereo)	17	48
COc1cc(N2C(=O)[C@@H](Oc3ccccc3)[C@H]2c2ccc(O)cc2)cc(OC)c1OC (relative stereo)	48	0.1
COc1ccc([C@@H]2[C@@H](Oc3ccccc3)C(=O)N2c2cc(OC)c(OC)c(OC)c2)cc1NC(=O)C(C)N (relative stereo)	0.23	

SMILES	IC50 (MCF7 [1]) [µM]	Activity (MCF7 [2]) [%]
COc1ccc([C@@H]2[C@H](Oc3ccccc3)C(=O)N2c2cc(OC)c(OC)c(OC)c2)cc1F (relative stereo)	6.3	70
COc1cc(N2C(=O)[C@@H](Oc3ccccc3)[C@H]2c2ccc(SC)cc2)cc(OC)c1OC (relative stereo)	7.7	8.1
COc1ccc([C@@H]2[C@H](Oc3ccccc3)C(=O)N2c2cc(OC)c(OC)c(OC)c2)cc1NC(=O)C(C)N (relative stereo)	9.2	
COc1ccc([C@@H]2[C@H](Oc3ccccc3)C(=O)N2c2cc(OC)c(OC)c(OC)c2)cc1[N+](=O)[O-] (relative stereo)	69	5.3
COc1cc(N2C(=O)[C@@H](Oc3ccccc3)[C@H]2c2ccc3ccccc3c2)cc(OC)c1OC (relative stereo)	282	10.7
COc1cc([C@@H]2[C@H](Oc3ccccc3)C(=O)N2c2cc(OC)c(OC)c(OC)c2)cc(OC)c1OC (relative stereo)	29	0
COc1ccc([C@@H]2[C@H](Oc3ccccc3)C(=O)N2c2cc(OC)c(OC)c(OC)c2)c(N)c1O (relative stereo)	19	52
COc1ccc([C@@H]2[C@H](Oc3ccccc3)C(=O)N2c2cc(OC)c(OC)c(OC)c2)cc1Br (relative stereo)	5.1	6.4
CCOC(=O)/C=C/c1ccc([C@@H]2[C@H](Oc3ccccc3)C(=O)N2c2cc(OC)c(OC)c(OC)c2)cc1 (relative stereo)	87	
COc1ccc([C@@H]2[C@H](Oc3ccccc3)C(=O)N2c2cc(OC)c(OC)c(OC)c2)cc1OC (relative stereo)	26	11.2
COc1cc(N2C(=O)[C@@H](Oc3ccccc3)[C@H]2c2ccc([N+](=O)[O-])cc2)cc(OC)c1OC (relative stereo)	63	27
COc1cc([C@@H]2[C@H](Oc3ccccc3)C(=O)N2c2cc(OC)c(OC)c(OC)c2)ccc1O (relative stereo)	32	5.1
COc1ccc([C@@H]2[C@@H](Oc3ccccc3)C(=O)N2c2cc(OC)c(OC)c(OC)c2)cc1Br (relative stereo)	31	3.9
COc1ccc([C@@H]2[C@@H](Oc3ccccc3)C(=O)N2c2cc(OC)c(OC)c(OC)c2)cc1OP(=O)(O)O (relative stereo)	23	
COc1ccc([C@@H]2[C@H](Oc3ccccc3)C(=O)N2c2cc(OC)c(OC)c(OC)c2)c([N+](=O)[O-])c1O (relative stereo)	89	12.7
COc1cc(N2C(=O)[C@@H](Oc3ccccc3)[C@H]2c2ccc3c(c2)OCO3)cc(OC)c1OC (relative stereo)	48	8.3
COc1cc(N2C(=O)[C@@H](Oc3ccccc3)[C@H]2c2ccc([S+](C)[O-])cc2)cc(OC)c1OC (relative stereo)	20	1.7
COc1cc(N)c([C@@H]2[C@H](Oc3ccccc3)C(=O)N2c2cc(OC)c(OC)c(OC)c2)cc1O (relative stereo)	20	70
COc1ccc([C@@H]2[C@H](Oc3ccccc3)C(=O)N2c2cc(OC)c(OC)c(OC)c2)cc1OP(=O)(O)O (relative stereo)	42	
COc1cc(N2C(=O)[C@@H](Oc3ccccc3)[C@H]2c2ccc(S(C)(=O)=O)cc2)cc(OC)c1OC (relative stereo)	62	10.2
COc1ccc([C@@H]2[C@@H](Oc3ccccc3)C(=O)N2c2cc(OC)c(OC)c(OC)c2)cc1 (relative stereo)	6.9	7.3
